According to ChEMBL document CHEMBL4390658, “Rational design of allosteric modulators of the aromatase enzyme: An unprecedented therapeutic strategy to fight breast cancer” (Eur J Med Chem, 2019):
pIC50: −log10 of the molar value.

Legend:
MDA-MB-231 = assay: Growth inhibition of human MDA-MB-231 cells incubated for 72 hrs by cell counting based method; assay type: functional; details: MDA-MB-231, 72 h
Outline: (§1)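 MCF-7 (ER+) and MDA-MB-231 (ER−) cells from ATCC, seeded at 50000 cells/well in triplicate. After 24 h, exposed for 72 h to graded concentrations, up to 200 µM. Cells trypsinized and counted electronically. Means of three independent experiments, each in triplicate, used for dose-response curves and GI50.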

Aromatase [1] = target: T1, Aromatase (Homo sapiens, UniProt P11511); assay: Mixed type inhibition of recombinant human aromatase assessed as substrate Vmax preincubated for 10 mins followed by different substrate concentration and beta-NADP+ addition and measured for 60 mins by fluorescence method based Cornish-Bowden direct linear analysis (reference value: 91.5 /ms); details: 1 h
T1 sequence (P11511 whole entry): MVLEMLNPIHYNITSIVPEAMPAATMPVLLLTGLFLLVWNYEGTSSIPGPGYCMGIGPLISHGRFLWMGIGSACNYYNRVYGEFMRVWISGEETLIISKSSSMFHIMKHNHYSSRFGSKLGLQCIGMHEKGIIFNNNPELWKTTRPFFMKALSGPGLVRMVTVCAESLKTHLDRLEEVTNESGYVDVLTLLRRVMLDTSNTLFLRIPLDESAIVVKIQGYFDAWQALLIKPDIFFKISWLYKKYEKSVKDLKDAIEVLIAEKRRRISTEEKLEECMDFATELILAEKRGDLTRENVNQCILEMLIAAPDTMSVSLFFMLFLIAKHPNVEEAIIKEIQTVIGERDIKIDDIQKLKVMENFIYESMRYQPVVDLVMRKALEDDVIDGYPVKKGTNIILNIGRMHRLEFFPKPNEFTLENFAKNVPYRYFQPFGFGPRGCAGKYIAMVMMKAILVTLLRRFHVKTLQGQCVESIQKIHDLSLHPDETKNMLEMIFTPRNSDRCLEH

Aromatase [2] = target: T1, Aromatase; assay: Inhibition of recombinant human aromatase at 100 uM preincubated for 10 mins followed by substrate and beta-NADP+ addition and measured for 60 mins by fluorescence method; details: 1 h
Outline: (§2)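 Single-concentration screen of recombinant human aromatase with an NADPH-generating system, at 100 and 200 µM inhibitor, DMSO ≤0.25% (v/v) final. Mix preincubated 10 min at 37°C, then fluorogenic substrate plus β-NADP+ added. Fluorescence read at 488/527 nm over 60 min. % inhibition taken from the RFU ratio of control to test, in triplicate.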

Aromatase [3] = target: T1, Aromatase; assay: Inhibition of recombinant human aromatase preincubated for 10 mins followed by substrate and beta-NADP+ addition and measured for 60 mins by fluorescence method
Aromatase [4] = target: T1, Aromatase; assay: Mixed type inhibition of recombinant human aromatase assessed as Vmax preincubated for 10 min followed by different substrate concentration and beta-NADP+ addition measured for 60 mins by fluorescence method based Michaelis-menten analysis (reference value: 93.3 +/- 1.3 /ms); details: 1 h
MCF7 = assay: Growth inhibition of human MCF7 cells incubated for 72 hrs by cell counting based method; assay type: functional; details: MCF7, 72 h; outline: as §1
Aromatase [5] = target: T1, Aromatase; assay: Inhibition of recombinant human aromatase at 200 uM preincubated for 10 mins followed by substrate and beta-NADP+ addition and measured for 60 mins by fluorescence method; details: 1 h; outline: as §2
Aromatase [6] = target: T1, Aromatase; assay: Inhibition of recombinant human aromatase at 1 uM preincubated for 10 mins followed by substrate and beta-NADP+ addition and measured for 60 mins by fluorescence method; details: 1 h, read-out: INH

Row | Structure (SMILES) | GI50 (MDA-MB-231) | Vmax (Aromatase [1]) | inhibition at 100 µM (Aromatase [2]) | pIC50 (Aromatase [3]) | Vmax (Aromatase [4]) | GI50 (MCF7) | inhibition at 200 µM (Aromatase [5]) | inhibition at 1 µM (Aromatase [6])
1 | Cc1ccc(C(c2ccc(C)c(C)c2)C(O)C(O)C(O)C(O)CO)cc1C (configuration not stated) | – | – | 5% | – | – | – | 8% | –
2 | COc1ccc([C@@H](O)CNC(=O)N[C@@H]2CCCCNC2=O)cc1 | – | – | 4% | – | – | – | 19% | –
3 | N[C@@H]1CCN(Cc2cc(O)c3cc(F)ccc3n2)C[C@H]1O | > 200 µM | 50.7 U/ms | 39% | 4.68 | 64.6 U/ms | > 200 µM | 62% | –
4 | C[C@@H](NC(=O)c1ccc(=O)[nH]c1)c1ccc2[nH]c(=O)[nH]c2c1 | – | – | 27% | – | – | – | 41% | –
5 | CCSC(C(O)C(O)C(O)C(O)CO)n1cnc2c(S)ncnc21 (configuration not stated) | – | – | 2% | – | – | – | 12% | –
6 | OCC(O)C(O)C(O)C(c1ccc(Cl)cc1)c1ccc(Cl)cc1 (configuration not stated) | – | – | 11% | – | – | – | 10% | –
7 | N#Cc1ccc(C(c2ccc(C#N)cc2)n2cncn2)cc1 [LETROZOLE] | > 10 µM | – | – | – | – | 4.1 µM | – | 91%
8 | CC(C)(C)NCC(O)COc1cccc2c1C[C@H](O)[C@H](O)C2 (some centres not stated) [NADOLOL] | – | – | 0% | – | – | – | 0% | –

Now from value to compound:

Row | GI50 (MDA-MB-231) | Vmax (Aromatase [1]) | inhibition at 100 µM (Aromatase [2]) | pIC50 (Aromatase [3]) | Vmax (Aromatase [4]) | GI50 (MCF7) | inhibition at 200 µM (Aromatase [5]) | inhibition at 1 µM (Aromatase [6]) | Structure (SMILES)
9 | 16.2 µM | 60.6 U/ms | 86% | 4.02 | 79.3 U/ms | 22.1 µM | 97% | – | COC(=O)c1ccc(NCC2=CC(=O)c3ccccc3C2=O)cc1
10 | 58 µM | 15.1 U/ms | 79% | 5.29 | 19.3 U/ms | 21.3 µM | 88% | – | CC[C@H](Nc1cc(C)nc(Nc2cccc(O)c2)n1)c1nccs1
11 | – | – | 3% | – | – | – | 3% | – | O=C(NCc1cc[nH]c(=O)c1)c1ccc(COCC(F)(F)F)cc1
12 | > 200 µM | 78.7 U/ms | 53% | 4.66 | 85.2 U/ms | 66.4 µM | 69% | – | O=C(CCc1ccc(O)c(Cl)c1)NCc1csc(=O)[nH]1
13 | – | – | 0% | – | – | – | 3% | – | O=c1cc(CO)oc([C@H](Nc2ccccn2)c2ccccc2O)c1O
14 | – | – | 10% | – | – | – | 13% | – | O=C(C=Cc1ccc(O)c(O)c1)NCC(=O)NC(Cc1ccccc1)C(=O)O (configuration not stated)
15 | – | – | 2% | – | – | – | 6% | – | CC[C@H](CO)N(Cc1ccccn1)C(=O)c1ccc(=O)[nH]c1
16 | – | – | 4% | – | – | – | 3% | – | NC(CCC(=O)O)C(=O)NC(Cc1c[nH]c2ccccc12)C(=O)O (configuration not stated)
17 | 6.8 µM | 16.2 U/ms | 83% | 4.96 | 21.5 U/ms | 17.9 µM | 92% | – | O=C1c2c(O)ccc(O)c2C(=O)c2c(NCCCO)ccc(NCCCO)c21
18 | – | – | 8% | – | – | – | 8% | – | Nc1nc(O)cc(NC(=S)Nc2ccc(C(=O)O)cc2)n1
19 | – | – | 46% | – | – | – | 56% | – | O=C1c2c(O)cc(O)cc2O[C@H](c2ccc(O)c(O)c2)[C@H]1O [(+)-TAXIFOLIN]
20 | – | – | 11% | 5.21 | – | – | 58% | – | CC/C(=C(\c1ccc(O)cc1)c1ccc(OCCNC)cc1)c1ccccc1 [ENDOXIFEN]
